Assay results published in paper PMC9350900 (ACS chemical neuroscience, 2021).
Where two headings read alike, the source gives them in different places.

Key:
[1] = Dynamic PET imaging in wild-type mice; type: in vivo, mouse; conditions: wt male mice
How it was run: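 Three male C57BL/6 mice (7.5 months, 29–32 g) given an i.v. bolus of the [18F] tracer (9.1 ± 1.1 MBq; Am 18 ± 10 GBq/μmol). 60-min dynamic PET/MRI in 33 frames, FBP reconstruction. Decay-corrected, no attenuation or scatter correction. Whole-brain TAC via MR template atlas; SUV = regional radioactivity normalised to injected activity and body weight.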

[2] = Dynamic PET imaging in healthy rats; type: in vivo, rat
How it was run: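 Two healthy Sprague-Dawley rats, 3 months old (male 358 g, female 241 g), injected i.v. with 15.5 and 16.5 MBq of the [18F] tracer (Am 19 and 8 GBq/μmol). 120-min dynamic PET/MRI in 39 frames, FBP with Hann filter. Decay-corrected, without attenuation or scatter correction. Whole-brain TAC from MR template atlas; SUV normalised to injected activity and body weight.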

[3] = Baseline dynamic PET imaging in non-human primate; type: in vivo, rhesus monkey (Macaca mulatta); conditions: rhesus monkey, i.v. 185 MBq
How it was run: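 Rhesus monkey sedated with ketamine (15 mg/kg i.m.) plus glycopyrrolate (0.01 mg/kg i.m.), intubated, and kept under isoflurane (0.5–2.0%) in 40% oxygen/air. CT scan for attenuation correction. The [18F] tracer (185 MBq, <1.0 microgram mass) was given as a slow i.v. bolus (~20 s) with saline flush. Dynamic 90-min scan in 27 frames, FBP-reconstructed with full corrections. Whole-brain ROI time-activity curve in SUV.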

[4] = Radiometabolite analysis of blood samples in non-human primate; type: in vivo, rhesus monkey (Macaca mulatta); conditions: rhesus monkey blood, 10 min
How it was run: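 Anesthetised rhesus monkey given 185 MBq of the [18F] tracer as an i.v. bolus. Venous blood (~3 mL) drawn via saphenous catheter at 2, 10, 30, 45 and 90 min post-injection. Samples analysed by radio-HPLC for radiolabelled metabolites and the time-varying fraction of unmetabolized parent tracer.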

[5] = Lipophilicity by shake-flask method; type: physicochemical; conditions: 1-octanol
[6] = type: in vitro ADME; conditions: human
[7] = type: in vitro ADME; conditions: rat
[8] = biological target: T1, melatonin binding site (MT3 (ML2)) on quinone dehydrogenase 2 (Mesocricetus auratus, UniProt A0ABM2YAB8); test: Off-target selectivity screen; conditions: 1.0 μM, specific radioligand
T1 sequence (A0ABM2YAB8 1-231): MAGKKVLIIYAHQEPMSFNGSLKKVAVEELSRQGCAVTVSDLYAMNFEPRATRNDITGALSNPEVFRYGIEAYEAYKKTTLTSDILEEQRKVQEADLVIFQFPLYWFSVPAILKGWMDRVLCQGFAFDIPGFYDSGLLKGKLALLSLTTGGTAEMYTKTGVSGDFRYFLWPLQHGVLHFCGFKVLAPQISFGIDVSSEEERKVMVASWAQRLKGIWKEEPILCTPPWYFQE

[9] = test system: 93 CNS receptors and enzymes, including MAO-A and MAO-B; test: Off-target selectivity screen; type: binding; conditions: 93 proteins including MAO-A and MAO-B, 1.0 μM
[10] = biological target: P-glycoprotein (Homo sapiens, UniProt P08183); conditions: MDCK-MDR1
[11] = human
[12] = rat

Chain of P-glycoprotein (P08183 whole entry): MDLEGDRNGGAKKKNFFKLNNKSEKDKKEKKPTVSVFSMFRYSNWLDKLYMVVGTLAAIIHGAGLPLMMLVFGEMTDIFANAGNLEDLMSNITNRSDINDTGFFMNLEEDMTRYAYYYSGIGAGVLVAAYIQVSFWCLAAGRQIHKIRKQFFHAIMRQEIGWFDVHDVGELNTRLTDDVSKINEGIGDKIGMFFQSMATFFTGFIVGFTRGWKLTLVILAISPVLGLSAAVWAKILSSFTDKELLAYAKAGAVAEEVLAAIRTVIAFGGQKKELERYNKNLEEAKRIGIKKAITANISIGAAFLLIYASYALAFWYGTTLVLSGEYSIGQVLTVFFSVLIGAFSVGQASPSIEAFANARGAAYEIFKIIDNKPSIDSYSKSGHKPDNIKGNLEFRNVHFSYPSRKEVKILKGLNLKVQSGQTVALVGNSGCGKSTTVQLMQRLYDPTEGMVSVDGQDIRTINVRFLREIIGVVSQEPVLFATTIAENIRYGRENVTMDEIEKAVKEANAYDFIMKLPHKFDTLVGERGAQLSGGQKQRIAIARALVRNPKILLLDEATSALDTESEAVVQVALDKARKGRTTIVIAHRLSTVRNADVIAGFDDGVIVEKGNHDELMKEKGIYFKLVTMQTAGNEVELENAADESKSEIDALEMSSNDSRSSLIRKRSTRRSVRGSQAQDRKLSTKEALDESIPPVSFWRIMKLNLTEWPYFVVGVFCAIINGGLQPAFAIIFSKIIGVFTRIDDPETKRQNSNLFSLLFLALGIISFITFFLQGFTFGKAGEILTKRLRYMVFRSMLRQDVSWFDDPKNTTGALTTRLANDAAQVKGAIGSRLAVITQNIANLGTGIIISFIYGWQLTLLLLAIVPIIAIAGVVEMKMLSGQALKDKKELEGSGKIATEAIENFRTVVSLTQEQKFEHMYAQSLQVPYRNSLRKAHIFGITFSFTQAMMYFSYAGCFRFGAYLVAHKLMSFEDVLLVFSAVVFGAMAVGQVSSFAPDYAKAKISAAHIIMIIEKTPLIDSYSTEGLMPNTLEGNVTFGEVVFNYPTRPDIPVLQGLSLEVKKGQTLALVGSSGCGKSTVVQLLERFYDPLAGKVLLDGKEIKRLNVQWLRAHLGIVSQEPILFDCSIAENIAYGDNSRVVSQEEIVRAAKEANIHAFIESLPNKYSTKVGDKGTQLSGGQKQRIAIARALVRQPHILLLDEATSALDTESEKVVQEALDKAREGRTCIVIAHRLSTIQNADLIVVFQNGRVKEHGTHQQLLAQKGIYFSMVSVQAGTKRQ

Row | SMILES | maximum radioactivity in whole brain ([1]; i.v. bolus 9.1 ± 1.1 MBq) [SUV] | whole brain radioactivity after 30 min ([1]; i.v., after 30 min) | maximum radioactivity in whole brain ([2]; i.v. 15.5 and 16.5 MBq) [SUV] | whole brain radioactivity after 30 min ([2]; i.v., after 30 min) | peak brain activity [3] [SUV] | time to peak brain activity [3] [min] | brain activity after 25 min ([3]; after 25 min) | fraction of unmetabolized parent [4] [%] | logD7.4 [5] | stability in liver microsomes [6] [mL/min/kg] | stability in liver microsomes [7] [mL/min/kg] | interaction with off-target [8] | affinity for off-targets [9] | efflux ratio (B-A/A-B) [10] | free fraction in blood plasma [11] [%] | free fraction in blood plasma [12] [%]
1 | OCC1CCN(c2ccc(-c3cc4cc(O)ccc4[nH]3)c([18F])n2)CC1 [[^18F]CBD-2115] | 0.66 | below 0.1 SUV | 0.5 | below 0.1 SUV | 0.65 | ≤ 2 | below 0.2 SUV | 45 | 2.99 ± 0.15 |  |  |  |  |  |  | 
2 | OCC1CCN(c2ccc(-c3cc4cc(O)ccc4[nH]3)c(F)n2)CC1 [CBD-2115] |  |  |  |  |  |  |  |  |  | 8.56 | 63.84 | specific interaction | no significant affinity | 0.98 | 2.70 | 2.85
